In ChEMBL document CHEMBL1165943, “Design and synthesis of new anticancer pyrimidines with multiple-kinase inhibitory effect” (Bioorg Med Chem, 2010):

What was measured:
Type in all cases: functional
UO-31 = assay: Cytotoxicity against human UO31 cells assessed as cell growth at 10 uM; conditions: for growth at 10 µM: Homo sapiens, UO-31, read-out: Activity
Outline: (§1)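 Single-dose screen at 10 μM across the 60-cell-line panel. Cells grown in RPMI 1640 with 5% FBS and 2 mM L-glutamine, seeded at 5,000–40,000 cells/well according to doubling time, and treated 24 h later. Exposure lasted 48 h at 37 °C, 5% CO₂. Adherent cells were fixed with cold TCA, suspension cells were fixed settled, and both were stained with SRB and read at 515 nm. Growth % was recorded, with inhibition % = 100 − growth %.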

SF-268 = assay: Cytotoxicity against human SF268 cells assessed as cell growth at 10 uM; conditions: Homo sapiens, SF-268; read-out: Activity; outline: as §1
ACHN = assay: Cytotoxicity against human ACHN cells assessed as cell growth at 10 uM; conditions: for growth at 10 µM: Homo sapiens, ACHN, read-out: Activity
Outline: (§2)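 Single-concentration screen at 10 μM across the 60-cell-line panel (nine tissue types); growth percentage recorded per cell line, with inhibition taken as 100 minus growth percentage.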

T47D = assay: Cytotoxicity against human T47D cells assessed as cell growth at 10 uM; conditions: for growth at 10 µM: Homo sapiens, T47D, read-out: Activity; outline: as §1
DU-145 = assay: Cytotoxicity against human DU145 cells assessed as cell growth at 10 uM; conditions: for growth at 10 µM: Homo sapiens, DU-145, read-out: Activity; outline: as §2
HT-29 = assay: Cytotoxicity against human HT-29 cells assessed as cell growth at 10 uM; conditions: Homo sapiens, HT-29; read-out: Activity; outline: as §2
EKVX = assay: Cytotoxicity against human EKVX cells assessed as cell growth at 10 uM; conditions: Homo sapiens, EKVX; read-out: Activity; outline: as §2
IGROV-1 = assay: Cytotoxicity against human IGROV1 cells assessed as cell growth at 10 uM; conditions: for growth at 10 µM: Homo sapiens, IGROV-1, read-out: Activity; outline: as §1
NCI-H226 = assay: Cytotoxicity against human NCI-H226 cells assessed as cell growth at 10 uM; conditions: Homo sapiens, NCI-H226; read-out: Activity; outline: as §1
OVCAR-3 = assay: Cytotoxicity against human OVCAR-3 cells assessed as cell growth at 10 uM; conditions: for growth at 10 µM: Homo sapiens, OVCAR-3, read-out: Activity; outline: as §1
OVCAR-5 = assay: Cytotoxicity against human OVCAR5 cells assessed as cell growth at 10 uM; conditions: for growth at 10 µM: Homo sapiens, OVCAR-5, read-out: Activity; outline: as §1
NCI-H23 = assay: Cytotoxicity against human NCI-H23 cells assessed as cell growth at 10 uM; conditions: Homo sapiens, NCI-H23; read-out: Activity; outline: as §1
HCT-116 = assay: Cytotoxicity against human HCT116 cells assessed as cell growth at 10 uM; conditions: Homo sapiens, HCT-116; read-out: Activity; outline: as §2
K562 = assay: Cytotoxicity against human K562 cells assessed as cell growth at 10 uM; conditions: Homo sapiens, K562; read-out: Activity; outline: as §1
MDA-MB-468 = assay: Cytotoxicity against human MDA-MB-468 cells assessed as cell growth at 10 uM; conditions: for growth at 10 µM: Homo sapiens, MDA-MB-468, read-out: Activity; outline: as §1
SK-MEL-2 = assay: Cytotoxicity against human SK-MEL-2 cells assessed as cell growth at 10 uM; conditions: for growth at 10 µM: Homo sapiens, SK-MEL-2, read-out: Activity; outline: as §1
HL-60(TB) = assay: Cytotoxicity against human HL-60(TB) cells assessed as cell growth at 10 uM; conditions: Homo sapiens, HL-60; read-out: Activity
Outline: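 Single-concentration 10 µM screen of HL-60(TB) within the 60-line panel, grown in RPMI 1640 with 5% FBS. The drug from DMSO stock is incubated 48 h at 37 °C, settled cells are TCA-fixed and SRB-stained, and absorbance is read at 515 nm. Percent growth is reported, and inhibition % is taken as 100 minus growth %.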

COLO 205 = assay: Cytotoxicity against human COLO205 cells assessed as cell growth at 10 uM; conditions: Homo sapiens, COLO 205; read-out: Activity; outline: as §2
UACC-62 = assay: Cytotoxicity against human UACC62 cells assessed as cell growth at 10 uM; conditions: for growth at 10 µM: Homo sapiens, UACC-62, read-out: Activity; outline: as §1
HCT-15 = assay: Cytotoxicity against human HCT15 cells assessed as cell growth at 10 uM; conditions: Homo sapiens, HCT-15; read-out: Activity; outline: as §2
U-251 = assay: Cytotoxicity against human U251 cells assessed as cell growth at 10 uM; conditions: Homo sapiens, U-251; read-out: Activity; outline: as §1
UACC-257 = assay: Cytotoxicity against human UACC257 cells assessed as cell growth at 10 uM; conditions: for growth at 10 µM: Homo sapiens, UACC-257, read-out: Activity; outline: as §1
HOP-62 = assay: Cytotoxicity against human HOP62 cells assessed as cell growth at 10 uM; conditions: Homo sapiens, HOP-62; read-out: Activity; outline: as §2
[1] = Growth inhibition of human NCI60 cells at 10 uM after 48 hrs by sulforhodamine B assay relative to control; conditions: Homo sapiens, NCI60, 48 h; read-out: GI
Outline: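 Single 10 µM dose across the 60-line panel for 48 h, with the same culture, TCA fixation and SRB 515 nm read-out. Inhibition % = 100 − growth %, given as the mean over the 60 cell lines.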

LOX IMVI = assay: Cytotoxicity against human LOXIMVI cells assessed as cell growth at 10 uM; conditions: for growth at 10 µM: Homo sapiens, LOX IMVI, read-out: Activity; outline: as §1
SK-OV-3 = assay: Cytotoxicity against human SKOV3 cells assessed as cell growth at 10 uM; conditions: for growth at 10 µM: Homo sapiens, SK-OV-3, read-out: Activity; outline: as §1
KM12 = assay: Cytotoxicity against human KM12 cells assessed as cell growth at 10 uM; conditions: Homo sapiens, KM12; read-out: Activity; outline: as §1
PC-3 = assay: Cytotoxicity against human PC3 cells assessed as cell growth at 10 uM; conditions: for growth at 10 µM: Homo sapiens, PC-3, read-out: Activity; outline: as §1
MDA-MB-231 = assay: Cytotoxicity against human MDA-MB-231 cells assessed as cell growth at 10 uM; conditions: for growth at 10 µM: Homo sapiens, MDA-MB-231, read-out: Activity; outline: as §1
OVCAR-4 = assay: Cytotoxicity against human OVCAR4 cells assessed as cell growth at 10 uM; conditions: for growth at 10 µM: Homo sapiens, OVCAR-4, read-out: Activity; outline: as §1
M14 = assay: Cytotoxicity against human M14 cells assessed as cell growth at 10 uM; conditions: for growth at 10 µM: Homo sapiens, M14, read-out: Activity; outline: as §1
NCI-H322M = assay: Cytotoxicity against human NCI-H322M cells assessed as cell growth at 10 uM; conditions: Homo sapiens, NCI-H322M; read-out: Activity; outline: as §1
OVCAR-8 = assay: Cytotoxicity against human OVCAR8 cells assessed as cell growth at 10 uM; conditions: for growth at 10 µM: Homo sapiens, OVCAR-8, read-out: Activity; outline: as §1
SW-620 = assay: Cytotoxicity against human SW620 cells assessed as cell growth at 10 uM; conditions: Homo sapiens, SW-620; read-out: Activity; outline: as §1
SK-MEL-28 = assay: Cytotoxicity against human SK-MEL-28 cells assessed as cell growth at 10 uM; conditions: for growth at 10 µM: Homo sapiens, SK-MEL-28, read-out: Activity; outline: as §1
SF-295 = assay: Cytotoxicity against human SF295 cells assessed as cell growth at 10 uM; conditions: for growth at 10 µM: Homo sapiens, SF-295, read-out: Activity; outline: as §1

Structure (SMILES)	growth at 10 µM (UO-31)	growth at 10 µM (SF-268)	growth at 10 µM (ACHN)	growth at 10 µM (T47D)	growth at 10 µM (DU-145)	growth at 10 µM (HT-29)	growth at 10 µM (EKVX)	growth at 10 µM (NCI-H226)	growth at 10 µM (NCI-H23)	growth at 10 µM (HCT-116)	growth at 10 µM (K562)	growth at 10 µM (HL-60(TB))	growth at 10 µM (COLO 205)	growth at 10 µM (HCT-15)	growth at 10 µM (U-251)	growth at 10 µM (HOP-62)	inhibition of growth at 10 µM [1]	growth at 10 µM (KM12)	growth at 10 µM (NCI-H322M)	growth at 10 µM (SW-620)	further results
Cc1cc(-c2cccnc2)nc(NC(=O)c2cccc(C(F)(F)F)c2)n1	86.7%	103%	105%	95.5%	101%	98.9%	101%	97.5%	101%	105%	89%	97%	119%	98.3%	97%	106%	0.62%	109%	100%	105%	growth at 10 µM (IGROV-1): 103%; growth at 10 µM (OVCAR-3): 116%; growth at 10 µM (OVCAR-5): 95.7%; growth at 10 µM (MDA-MB-468): 96.7%; growth at 10 µM (SK-MEL-2): 93.5%; growth at 10 µM (UACC-62): 92.3%; growth at 10 µM (UACC-257): 99.6%; growth at 10 µM (LOX IMVI): 103%; growth at 10 µM (SK-OV-3): 101%; growth at 10 µM (PC-3): 99.2%; growth at 10 µM (MDA-MB-231): 98.4%; growth at 10 µM (OVCAR-4): 103%; growth at 10 µM (M14): 109%; growth at 10 µM (OVCAR-8): 96.6%; growth at 10 µM (SK-MEL-28): 108%; growth at 10 µM (SF-295): 101%
CC(=O)c1ccccc1-c1ccc(-c2ccnc(NC(=O)Nc3cc(C(F)(F)F)cc(C(F)(F)F)c3)n2)cn1	–	94.4%	–	–	–	96.3%	91%	98.6%	99.8%	69.9%	90.8%	101%	90.9%	93.2%	85.1%	95.6%	11.3%	93.8%	85%	81.8%	Activity (UO-31): 76.28%; Activity (ACHN): 88.77%; Activity (T47D): 82.59%; Activity (DU-145): 91.19%; Activity (IGROV-1): 78.4%; Activity (OVCAR-3): 126.52%; Activity (OVCAR-5): 113.85%; Activity (MDA-MB-468): 81.95%; Activity (SK-MEL-2): 95.01%; Activity (UACC-62): 92.88%; Activity (UACC-257): 92.59%; Activity (LOX IMVI): 65.57%; Activity (SK-OV-3): 91.88%; Activity (PC-3): 74.12%; Activity (MDA-MB-231): 83.21%; Activity (OVCAR-4): -18.53%; Activity (M14): 102.28%; Activity (OVCAR-8): 83.37%; Activity (SK-MEL-28): 109.71%; Activity (SF-295): 110.95%
O=C(Nc1cc(C(F)(F)F)cc(C(F)(F)F)c1)Nc1nccc(-c2ccc(Nc3ccccc3)nc2)n1	91.6%	117%	93%	110%	126%	94.4%	134%	104%	108%	93.2%	93.6%	99.7%	136%	108%	113%	103%	-6.98%	117%	144%	98.8%	growth at 10 µM (IGROV-1): 105%; growth at 10 µM (OVCAR-3): 124%; growth at 10 µM (OVCAR-5): 87%; growth at 10 µM (MDA-MB-468): 108%; growth at 10 µM (SK-MEL-2): 101%; growth at 10 µM (UACC-62): 101%; growth at 10 µM (UACC-257): 112%; growth at 10 µM (LOX IMVI): 112%; growth at 10 µM (SK-OV-3): 83.3%; growth at 10 µM (PC-3): 93.5%; growth at 10 µM (MDA-MB-231): 93.4%; growth at 10 µM (OVCAR-4): 114%; growth at 10 µM (M14): 94.2%; growth at 10 µM (OVCAR-8): 103%; growth at 10 µM (SK-MEL-28): 99.8%; growth at 10 µM (SF-295): 137%
